Measured values taken from ChEMBL document CHEMBL3112419, “Hydroxy fatty acids for the delivery of dideoxynucleosides as anti-HIV agents” (Bioorg Med Chem Lett, 2014).

Experiments:
[1] = tested on: Human immunodeficiency virus 2; test: Antiviral activity against HIV-2 ROD infected in human CEM/0 cells; assay type: functional, organism-based; settings: Human immunodeficiency virus 2, ISOLATE ROD, CCRF-CEM
In short: (§1)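 HIV-2 strain ROD was tested in wild-type CEM (CEM/0) cells and in thymidine kinase-deficient CEM (CEM/TK⁻) cells. Conjugates were tested as diastereomeric mixtures, and parent nucleosides were included as references.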

[2] = Cytotoxicity against human MT4 cells; assay type: cell-based
In short: (§2)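 MT-4 cell cultures infected with wild-type HIV-1 or HIV-2, with cytotoxicity assessed in parallel in the same cells. Lipid-nucleotide conjugates were purified as Na⁺ salts and tested as diastereomeric mixtures. Parent dideoxynucleosides were run alongside as references.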

[3] = tested on: Human immunodeficiency virus 1; test: Antiviral activity against HIV-1 3B infected in human MT4 cells; assay type: functional, organism-based; settings: Human immunodeficiency virus 1, 3B; in short: as §2
[4] = Cytotoxicity against human CEM/0 cells; assay type: cell-based, CCRF-CEM
[5] = tested on: Human immunodeficiency virus 2; test: Antiviral activity against HIV-2 ROD infected in human MT4 cells; assay type: functional, organism-based; settings: Human immunodeficiency virus 2, ISOLATE ROD; in short: as §2
[6] = tested on: Human immunodeficiency virus 2; test: Antiviral activity against HIV-2 ROD infected in thymidine kinase-deficient human CEM cells; assay type: functional, organism-based; settings: Human immunodeficiency virus 2, ISOLATE ROD, CCRF-CEM; in short: as §1

| SMILES | IC50 [1] | CC50 [2] | IC50 [3] | CC50 [4] | IC50 [5] | IC50 [6] |
| --- | --- | --- | --- | --- | --- | --- |
| CCCCCCCCCCCCCCCCC(OP(=O)(O)OC[C@@H]1C=C[C@H](n2cc(C)c(=O)[nH]c2=O)O1)C(=O)O (some centres not stated) | > 39.6 µM | 64.7 µM | 0.4 µM | 92.6 µM | 0.4 µM | > 39.6 µM |
| CCCCCCCCCCCCCCCCC(OP(=O)(O)OC[C@@H]1CC[C@H](n2ccc(N)nc2=O)O1)C(=O)O (some centres not stated) | 7.5 µM | 94.1 µM | 9.7 µM | 91.1 µM | 5.7 µM | > 40.5 µM |
| Cc1cn([C@H]2C=C[C@@H](CO)O2)c(=O)[nH]c1=O [STAVUDINE] | 8.8 µM | 327 µM | 0.26 µM | > 268 µM | 0.4 µM | ≥ 120 µM |
| Cc1cn([C@H]2C[C@H](N=[N+]=[N-])[C@@H](CO)O2)c(=O)[nH]c1=O [ZIDOVUDINE] | 0.04 µM | > 93.5 µM |  | > 468 µM | 0.007 µM | > 14.9 µM |
| Nc1ccn([C@H]2CC[C@@H](CO)O2)c(=O)n1 [ZALCITABINE] | 0.5 µM | 325 µM | 1 µM | 179 µM | 1.9 µM | 1.9 µM |
| Nc1ncnc2c1ncn2[C@H]1C=C[C@@H](CO)O1 | ≥ 36.6 µM | 278 µM | > 278 µM | 360 µM | > 278 µM | ≥ 81.9 µM |
| CCCCCCCCCCCCCCCCC(OP(=O)(O)OC[C@@H]1C=C[C@H](n2cnc3c(N)ncnc32)O1)C(=O)O (some centres not stated) | 25.3 µM | 97.8 µM | 0.19 µM | 81.3 µM | 0.11 µM | > 39.1 µM |
| CCCCCCCCCCCCCCCC(CC(=O)O)OP(=O)(O)OC[C@@H]1C=C[C@H](n2cc(C)c(=O)[nH]c2=O)O1 (some centres not stated) | > 198 µM | > 198 µM | 10.9 µM | > 198 µM | 16.2 µM | > 39.6 µM |
